Assay results published in ChEMBL document CHEMBL1687778, “Genetic determinants involved in the susceptibility of Pseudomonas aeruginosa to beta-lactam antibiotics” (2010).

Tests used:
Type in all cases: functional
Pseudomonas aeruginosa [1] = assay: Antimicrobial activity against Pseudomonas aeruginosa PA14 PA4527 harboring pilC mutant gene by Etest method
Outline: (§1)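 Etest MIC. Overnight LB cultures at 37°C were diluted in sterile 0.85% NaCl to about 1 × 10^7 CFU/ml. 100 µl was spread on Mueller-Hinton agar, one strip was placed per plate, and plates were incubated at 37°C for 18 h. Equal cell numbers were seeded per plate, and results were verified in triplicate. PA14 wild type was included in each set as a susceptibility control.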

Pseudomonas aeruginosa [2] = assay: Antimicrobial activity against Pseudomonas aeruginosa PA14 PA4459 harboring mutation in Conserved hypothetical protein by Etest method; outline: as §1
Pseudomonas aeruginosa [3] = assay: Antimicrobial activity against Pseudomonas aeruginosa PA14 PA0011 harboring mutation in putative 2-OH-lauroyltransferase by Etest method
Outline: (§2)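 Overnight LB cultures (37°C) diluted in sterile 0.85% NaCl to about 1 × 10^7 CFU/ml. 100 µl spread on Mueller-Hinton agar, one Etest strip per plate, 18 h at 37°C. Ceftazidime, imipenem and meropenem tested. Wild-type PA14 plate included in each set. Each mutant verified in triplicate.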

Pseudomonas aeruginosa [4] = assay: Antimicrobial activity against Pseudomonas aeruginosa PA14 PA2970 harboring rpmF mutant gene by Etest method; outline: as §2
Pseudomonas aeruginosa [5] = assay: Antimicrobial activity against Pseudomonas aeruginosa PA14 PA1195 harboring mutation in putative dimethylarginine dimethylaminohydrolase by Etest method; outline: as §2
Pseudomonas aeruginosa [6] = assay: Antimicrobial activity against Pseudomonas aeruginosa PA14 PA0503 harboring mutation in Putative biotin synthesis protein BioC by Etest method; outline: as §2
Pseudomonas aeruginosa [7] = assay: Antimicrobial activity against Pseudomonas aeruginosa PA14 PA3704 harboring wspE mutant gene by Etest method; outline: as §1
Pseudomonas aeruginosa [8] = assay: Antimicrobial activity against Pseudomonas aeruginosa PA14 PA3620 harboring mutS mutant gene by Etest method; outline: as §1
Pseudomonas aeruginosa [9] = assay: Antimicrobial activity against Pseudomonas aeruginosa PA14 PA5443 harboring uvrD mutant gene by Etest method; outline: as §1
Pseudomonas aeruginosa [10] = assay: Antimicrobial activity against Pseudomonas aeruginosa PA14 PA0427 harboring oprM mutant gene by Etest method; outline: as §2
Pseudomonas aeruginosa [11] = assay: Antimicrobial activity against Pseudomonas aeruginosa PA14 PA0667 harboring mutation in putative metallopeptidase by Etest method; outline: as §2
Pseudomonas aeruginosa [12] = assay: Antimicrobial activity against Pseudomonas aeruginosa PA14 PA4269 harboring rpoC mutant gene by Etest method; outline: as §1
Pseudomonas aeruginosa [13] = assay: Antimicrobial activity against Pseudomonas aeruginosa PA14 PA4402 harboring argJ mutant gene by Etest method; outline: as §1
Pseudomonas aeruginosa [14] = assay: Antimicrobial activity against Pseudomonas aeruginosa PA14 PA3589 harboring mutation in acetyl-coenzyme A (CoA) acetyltransferase (thiolase) by Etest method; outline: as §1
Pseudomonas aeruginosa [15] = assay: Antimicrobial activity against Pseudomonas aeruginosa PA14 PA5005 harboring mutation in putative carbamoyltransferase by Etest method; outline: as §1
Pseudomonas aeruginosa [16] = assay: Antimicrobial activity against Pseudomonas aeruginosa PA14 PA0479 harboring mutation in putative transcriptional regulator, LysR family by Etest method; outline: as §2
Pseudomonas aeruginosa [17] = assay: Antimicrobial activity against Pseudomonas aeruginosa PA14 PA0401 harboring mutation in Noncatalytic dihydroorotase-like protein by Etest method; outline: as §2
Pseudomonas aeruginosa [18] = assay: Antimicrobial activity against Pseudomonas aeruginosa PA14 PA1553 harboring mutation in putative cytochrome c oxidase, cbb3 type, subunit II by Etest method; outline: as §2
Pseudomonas aeruginosa [19] = assay: Antimicrobial activity against Pseudomonas aeruginosa PA14 PA14_23420 harboring mutation in putative zinc-binding dehydrogenase by Etest method; outline: as §2
Pseudomonas aeruginosa [20] = assay: Antimicrobial activity against Pseudomonas aeruginosa PA14 PA5174 harboring mutation in putative beta-ketoacyl synthase by Etest method; outline: as §1
Pseudomonas aeruginosa [21] = assay: Antimicrobial activity against Pseudomonas aeruginosa PA14 PA5000 harboring wapR mutant gene by Etest method; outline: as §1
Pseudomonas aeruginosa [22] = assay: Antimicrobial activity against Pseudomonas aeruginosa PA14 PA0420 harboring bioA mutant gene by Etest method; outline: as §2
Pseudomonas aeruginosa [23] = assay: Antimicrobial activity against Pseudomonas aeruginosa PA14 PA14_06490 harboring mutation in hypothetical protein by Etest method; outline: as §2
Pseudomonas aeruginosa [24] = assay: Antimicrobial activity against Pseudomonas aeruginosa PA14 PA3262 harboring fklB mutant gene by Etest method; outline: as §1
Pseudomonas aeruginosa [25] = assay: Antimicrobial activity against Pseudomonas aeruginosa PA14 PA14_07490/07510 harboring mutation in intergenic region by Etest method; outline: as §2
Pseudomonas aeruginosa [26] = assay: Antimicrobial activity against Pseudomonas aeruginosa PA14 PA4005 harboring mutation in conserved hypothetical protein by Etest method; outline: as §1
Pseudomonas aeruginosa [27] = assay: Antimicrobial activity against Pseudomonas aeruginosa PA14 PA4393 harboring mutation in putative permease by Etest method; outline: as §1
Pseudomonas aeruginosa [28] = assay: Antimicrobial activity against Pseudomonas aeruginosa PA14 PA3247 harboring mutation in putative aspartyl aminopeptidase by Etest method; outline: as §2
Pseudomonas aeruginosa [29] = assay: Antimicrobial activity against Pseudomonas aeruginosa PA14 PA2963 harboring mutation in putative aminodeoxychorismate lyase by Etest method; outline: as §2
Pseudomonas aeruginosa [30] = assay: Antimicrobial activity against Pseudomonas aeruginosa PA14 PA3978 harboring mutation in hypothetical protein by Etest method; outline: as §1
Pseudomonas aeruginosa [31] = assay: Antimicrobial activity against Pseudomonas aeruginosa PA14 PA4069 harboring mutation in putative dTDP-4-rhamnose reductase-related protein by Etest method; outline: as §1
Pseudomonas aeruginosa [32] = assay: Antimicrobial activity against Pseudomonas aeruginosa PA14 PA4550 harboring fimU mutant gene by Etest method; outline: as §1
Pseudomonas aeruginosa [33] = assay: Antimicrobial activity against Pseudomonas aeruginosa PA14 PA2128 harboring cupA1 mutant gene by Etest method; outline: as §2
Pseudomonas aeruginosa [34] = assay: Antimicrobial activity against Pseudomonas aeruginosa PA14 PA5038 harboring aroB mutant gene by Etest method; outline: as §1
Pseudomonas aeruginosa [35] = assay: Antimicrobial activity against Pseudomonas aeruginosa PA14 PA3721 harboring nalC mutant gene by Etest method; outline: as §1
Pseudomonas aeruginosa [36] = assay: Antimicrobial activity against Pseudomonas aeruginosa PA14 PA0807 harboring ampDh3 mutant gene by Etest method; outline: as §2
Pseudomonas aeruginosa [37] = assay: Antimicrobial activity against Pseudomonas aeruginosa PA14 PA0908 harboring mutation in hypothetical protein by Etest method; outline: as §2
Pseudomonas aeruginosa [38] = assay: Antimicrobial activity against Pseudomonas aeruginosa PA14 PA3145 harboring wbpL mutant gene by Etest method; outline: as §2
Pseudomonas aeruginosa [39] = assay: Antimicrobial activity against Pseudomonas aeruginosa PA14 PA5001 harboring mutation in conserved hypothetical protein by Etest method; outline: as §1
Pseudomonas aeruginosa [40] = assay: Antimicrobial activity against Pseudomonas aeruginosa PA14 PA3259 harboring mutation in conserved hypothetical protein by Etest method; outline: as §1
Pseudomonas aeruginosa [41] = assay: Antimicrobial activity against Pseudomonas aeruginosa PA14 PA3520 harboring mutation in putative periplasmic metal-binding protein by Etest method; outline: as §1
Pseudomonas aeruginosa [42] = assay: Antimicrobial activity against Pseudomonas aeruginosa PA14 PA4007 harboring proA mutant gene by Etest method; outline: as §1
Pseudomonas aeruginosa [43] = assay: Antimicrobial activity against Pseudomonas aeruginosa PA14 PA4946 harboring mutL mutant gene by Etest method; outline: as §1
Pseudomonas aeruginosa [44] = assay: Antimicrobial activity against Pseudomonas aeruginosa PA14 PA5288 harboring glnK mutant gene by Etest method; outline: as §1
Pseudomonas aeruginosa [45] = assay: Antimicrobial activity against Pseudomonas aeruginosa PA14 PA4753 harboring mutation in putative RNA-binding protein by Etest method; outline: as §1
Pseudomonas aeruginosa [46] = assay: Antimicrobial activity against Pseudomonas aeruginosa PA14 PA3649 harboring mutation in putative membrane-associated zinc metalloprotease by Etest method; outline: as §1
Pseudomonas aeruginosa [47] = assay: Antimicrobial activity against Pseudomonas aeruginosa PA14 PA2023 harboring galU mutant gene by Etest method; outline: as §2

Measured: MIC

C[C@@H](O)[C@H]1C(=O)N2C(C(=O)O)=C(S[C@@H]3CN[C@H](C(=O)N(C)C)C3)[C@H](C)[C@H]12 [MEROPENEM]
0.38 µg/mL: Pseudomonas aeruginosa [21] | Pseudomonas aeruginosa [35] | Pseudomonas aeruginosa [39] | Pseudomonas aeruginosa [41] | Pseudomonas aeruginosa [47]
0.25 µg/mL: Pseudomonas aeruginosa [7] | Pseudomonas aeruginosa [34] | Pseudomonas aeruginosa [36] | Pseudomonas aeruginosa [37]
0.047 µg/mL: Pseudomonas aeruginosa [16] | Pseudomonas aeruginosa [44]
0.064 µg/mL: Pseudomonas aeruginosa [17] | Pseudomonas aeruginosa [31] | Pseudomonas aeruginosa [45]
0.19 µg/mL: Pseudomonas aeruginosa [11] | Pseudomonas aeruginosa [13] | Pseudomonas aeruginosa [27]
0.023 µg/mL: Pseudomonas aeruginosa [10]
0.094 µg/mL: Pseudomonas aeruginosa [9] | Pseudomonas aeruginosa [12] | Pseudomonas aeruginosa [22] | Pseudomonas aeruginosa [25] | Pseudomonas aeruginosa [26] | Pseudomonas aeruginosa [38] | Pseudomonas aeruginosa [43]
0.125 µg/mL: all other assays above

CC(C)(O/N=C(\C(=O)N[C@@H]1C(=O)N2C(C(=O)[O-])=C(C[n+]3ccccc3)CS[C@H]12)c1csc(N)n1)C(=O)O [CEFTAZIDIME]
1 µg/mL: Pseudomonas aeruginosa [20]
1.5 µg/mL: Pseudomonas aeruginosa [2] | Pseudomonas aeruginosa [9] | Pseudomonas aeruginosa [35] | Pseudomonas aeruginosa [40] | Pseudomonas aeruginosa [41] | Pseudomonas aeruginosa [43]
0.75 µg/mL: Pseudomonas aeruginosa [18] | Pseudomonas aeruginosa [24] | Pseudomonas aeruginosa [26] | Pseudomonas aeruginosa [27] | Pseudomonas aeruginosa [29] | Pseudomonas aeruginosa [30] | Pseudomonas aeruginosa [31] | Pseudomonas aeruginosa [36] | Pseudomonas aeruginosa [42]
3 µg/mL: Pseudomonas aeruginosa [13] | Pseudomonas aeruginosa [15] | Pseudomonas aeruginosa [34] | Pseudomonas aeruginosa [39] | Pseudomonas aeruginosa [47]
0.25 µg/mL: Pseudomonas aeruginosa [45]
4 µg/mL: Pseudomonas aeruginosa [21]
0.5 µg/mL: Pseudomonas aeruginosa [4] | Pseudomonas aeruginosa [5] | Pseudomonas aeruginosa [6] | Pseudomonas aeruginosa [12] | Pseudomonas aeruginosa [22] | Pseudomonas aeruginosa [25] | Pseudomonas aeruginosa [33] | Pseudomonas aeruginosa [44] | Pseudomonas aeruginosa [46]
0.38 µg/mL: Pseudomonas aeruginosa [3] | Pseudomonas aeruginosa [10] | Pseudomonas aeruginosa [17]
2 µg/mL: all other assays above
